Results: ChEMBL document CHEMBL3046583, “Design, synthesis, and insecticidal activity of novel pyrazole derivatives containing α-hydroxymethyl-N-benzyl carboxamide, α-chloromethyl-N-benzyl carboxamide, and 4,5-dihydrooxazole moieties” (2012)
The source made the active and inactive calls. No cut-off for these calls is given here.

How the values were obtained:
Culex pipiens pallens [1] = test: Larvicidal activity against Culex pipiens pallens (mosquito) at 0.5 mg/kg; assay type: functional
Culex pipiens pallens [2] = test: Larvicidal activity against Culex pipiens pallens (mosquito) at 2 mg/kg; assay type: functional
Tetranychus cinnabarinus [3] = test: Acaricidal activity against Tetranychus cinnabarinus (carmine spider mite) eggs at 600 mg/kg by leaf dip method; assay type: functional, Egg
Aphis craccivora [4] = test: Larvicidal activity against Aphis craccivora (cowpea aphid) at 200 mg/kg by leaf dip method; assay type: functional
Tetranychus cinnabarinus [5] = test: Acaricidal activity against Tetranychus cinnabarinus (carmine spider mite) eggs at 200 mg/kg by leaf dip method; assay type: functional, Egg
Tetranychus cinnabarinus [6] = test: Acaricidal activity against Tetranychus cinnabarinus (carmine spider mite) larvae at 200 mg/kg by leaf dip method; assay type: functional
Culex pipiens pallens [7] = test: Larvicidal activity against Culex pipiens pallens (mosquito) at 1 mg/kg; assay type: functional
Tetranychus cinnabarinus [8] = test: Acaricidal activity against Tetranychus cinnabarinus (carmine spider mite) larvae at 600 mg/kg by leaf dip method; assay type: functional
Tetranychus cinnabarinus [9] = test: Acaricidal activity against Tetranychus cinnabarinus (carmine spider mite) adults at 200 mg/kg by leaf dip method; assay type: functional
Aphis craccivora [10] = test: Larvicidal activity against Aphis craccivora (cowpea aphid) at 600 mg/kg by leaf dip method; assay type: functional
Culex pipiens pallens [11] = test: Larvicidal activity against Culex pipiens pallens (mosquito) at 5 mg/kg; assay type: functional
Culex pipiens pallens [12] = test: Larvicidal activity against Culex pipiens pallens (mosquito); assay type: functional
Tetranychus cinnabarinus [13] = test: Acaricidal activity against Tetranychus cinnabarinus (carmine spider mite) adults at 600 mg/kg by leaf dip method; assay type: functional
Plutella xylostella [14] = test: Antifeedant activity against Plutella xylostella (diamondback moth) at 200 to 600 mg/kg by leaf dip method; assay type: functional, organism-based
Helicoverpa armigera [15] = test: Stomach toxicity against third-instars Helicoverpa armigera assessed as larvicidal activity at 22 mg/kg at 25 +/- 1 degC after 3 days; assay type: functional
Method in brief: (§1)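 Diet-incorporation assay on third-instar larvae. Samples dissolved in acetone to the desired final concentrations; 3 mL of test solution mixed evenly into about 27 g of prepared feed, then dispensed into 24-well plates. Run in triplicate at 25 ± 1 °C. Dead/alive scoring 3 days after treatment; mortality corrected by Abbott's formula on a 0–100 scale.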

Plutella xylostella [16] = test: Stomach toxicity against Plutella xylostella (diamondback moth) assessed as larvicidal activity at 600 mg/kg by leaf dip method; assay type: functional
Helicoverpa armigera [17] = test: Stomach toxicity against third-instars Helicoverpa armigera assessed as larvicidal activity at 110 mg/kg at 25 +/- 1 degC after 3 days; assay type: functional; method in brief: as §1
Helicoverpa armigera [18] = test: Stomach toxicity against third-instars Helicoverpa armigera assessed as larvicidal activity at 11 mg/kg at 25 +/- 1 degC after 3 days; assay type: functional; method in brief: as §1
Plutella xylostella [19] = test: Stomach toxicity against Plutella xylostella (diamondback moth) assessed as larvicidal activity at 200 mg/kg by leaf dip method; assay type: functional
Helicoverpa armigera [20] = test: Stomach toxicity against third-instars Helicoverpa armigera assessed as larvicidal activity at 5.5 mg/kg at 25 +/- 1 degC after 3 days; assay type: functional; method in brief: as §1
Helicoverpa armigera [21] = test: Stomach toxicity against third-instars Helicoverpa armigera assessed as larvicidal activity at 55 mg/kg at 25 +/- 1 degC after 3 days; assay type: functional; method in brief: as §1
Helicoverpa armigera [22] = test: Stomach toxicity against third-instars Helicoverpa armigera assessed as larvicidal activity at 25 +/- 1 degC after 3 days; assay type: functional; method in brief: as §1

SMILES | Activity (Culex pipiens pallens [1]) [%] | Activity (Culex pipiens pallens [2]) [%] | Activity (Tetranychus cinnabarinus [3]) [%] | Activity (Aphis craccivora [4]) [%] | Activity (Tetranychus cinnabarinus [5]) [%] | Activity (Tetranychus cinnabarinus [6]) [%] | Activity (Culex pipiens pallens [7]) [%] | Activity (Tetranychus cinnabarinus [8]) [%] | Activity (Tetranychus cinnabarinus [9]) [%] | Activity (Aphis craccivora [10]) [%] | Activity (Culex pipiens pallens [11]) [%] | Activity (Tetranychus cinnabarinus [13]) [%] | Activity (Plutella xylostella [14]) | Activity (Helicoverpa armigera [15]) [%] | Activity (Plutella xylostella [16]) [%] | Activity (Helicoverpa armigera [17]) [%] | Activity (Helicoverpa armigera [18]) [%] | Activity (Plutella xylostella [19]) [%] | Activity (Helicoverpa armigera [20]) [%] | Activity (Helicoverpa armigera [21]) [%] | further results
CCc1nn(C)c(C(=O)NCc2ccc(C(C)(C)C)cc2)c1Cl [TEBUFENPYRAD] | 0 | 100 | 100 | 100 | 100 | 100 | 70 | 100 | 100 | 100 | 100 | 100 |  |  |  |  |  |  |  |  | LC50 (Culex pipiens pallens [12]): 0.61 mg/kg
CCc1nn(C)c(C(=O)NC(CCl)c2ccc(Cl)cc2)c1Cl (stereo not drawn) | 0 | 100 | 10 | 50 | 0 |  | 50 | 0 |  | 80 | 100 | 0 | Active | 100 | 70 | 100 | 70 | 60 | 40 | 100 | 
CCc1cc(C2=NC(c3ccc(C(C)(C)C)cc3)CO2)n(C)n1 (stereo not drawn) |  | 60 | 100 | 90 | 95 | 80 | 0 | 90 | 95 | 98 | 100 | 100 | Active | 40 | 60 | 100 | 0 | 45 |  | 100 | 
CCc1cc(C(=O)NC(CCl)c2ccc(Oc3ccccc3)cc2)n(C)n1 (stereo not drawn) | 60 | 100 | 50 | 95 | 40 | 30 | 100 | 40 | 0 | 100 | 100 | 50 |  | 40 | 45 | 100 | 0 | 30 |  | 100 | LC50 (Culex pipiens pallens [12]): 0.35 mg/kg
CCc1nn(C)c(C2=NC(c3ccc(Oc4ccccc4)cc3)CO2)c1Cl (stereo not drawn) |  | 60 | 0 | 60 |  | 0 | 0 | 25 |  | 90 | 100 | 0 |  | 100 | 90 | 100 | 90 | 20 | 60 | 100 | LC50 (Helicoverpa armigera [22]): 2.8 mg/kg
CCc1nn(C)c(C(=O)NC(CCl)c2ccc(Oc3ccccc3)cc2)c1Cl (stereo not drawn) | 0 | 100 | 20 | 80 | 0 | 20 | 60 | 30 |  | 100 | 100 | 0 | Active | 100 | 90 | 100 | 80 | 60 | 40 | 100 | 
CCCCCOc1ccc(C2COC(c3c(Cl)c(CC)nn3C)=N2)cc1 (stereo not drawn) |  | 50 | 40 | 90 | 20 | 0 | 0 | 15 | 15 | 100 | 100 | 20 | Active | 100 | 70 | 100 | 80 | 30 | 30 | 100 | 
CCc1nn(C)c(C2=NC(c3ccc(C(C)(C)C)cc3)CO2)c1Cl (stereo not drawn) | 0 | 100 | 20 | 50 | 0 | 30 | 50 | 45 | 10 | 90 | 100 | 30 |  | 100 | 50 | 100 | 70 | 30 | 40 | 100 | 
CCc1nn(C)c(C(=O)NCc2ccc(Oc3ccc(C)cc3)cc2)c1Cl [TOLFENPYRAD] |  |  |  |  |  |  |  |  |  |  |  |  |  | 100 | 100 | 100 | 100 | 100 | 70 | 100 | LC50 (Helicoverpa armigera [22]): 2.47 mg/kg
CCc1cc(C(=O)NC(CCl)c2ccc(C(C)(C)C)cc2)n(C)n1 (stereo not drawn) |  | 0 | 80 | 65 | 40 | 0 |  | 20 | 0 | 80 | 60 | 30 |  | 100 | 30 | 100 | 90 | 15 | 60 | 100 | LC50 (Helicoverpa armigera [22]): 3.33 mg/kg
